# Source: ChEMBL document CHEMBL1817569, “Synthesis, antifungal activity and QSAR study of 2-arylhydroxynitroindoles” (Eur J Med Chem, 2011)
# Tests used:
# Rhizoctonia solani [1] = test: Fungicidal activity against Rhizoctonia solani assessed as mycelium growth inhibition after 72 hrs; assay type: functional, organism-based
# In short: (§1)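 EC50 from radial mycelial growth on potato-saccharose agar over a 1–100 concentration range. Inverted 3-mm fungus-coated discs are placed on the agar and incubated at 25 °C. Colony diameter (mm) is measured at 72 h, with plain medium as blank. Percent inhibition = (DC − DT)/DC × 100. Triplicate tests.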
# Venturia inaequalis [2] = test: Fungicidal activity against Venturia inaequalis assessed as mycelium growth inhibition after 72 hrs; assay type: functional, organism-based; in short: as §1
# Sclerotinia sclerotiorum [3] = test: Fungicidal activity against Sclerotinia sclerotiorum assessed as mycelium growth inhibition after 72 hrs; assay type: functional, organism-based; in short: as §1
# Fusarium oxysporum [4] = test: Fungicidal activity against Fusarium oxysporum assessed as mycelium growth inhibition at 30 ug/mL after 72 hrs; assay type: functional; settings: read-out: GI
# In short: (§2)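 Radial mycelial growth test on potato-saccharose agar mixed with compound at a single concentration. Plates are inoculated with inverted 3-mm fungus-coated discs and incubated at 25 °C. Colony diameter (mm) is read at 72 h against medium without sample. Inhibition I = [(DC − DT)/DC] × 100%. Three replicates.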
# Sclerotinia sclerotiorum [5] = test: Fungicidal activity against Sclerotinia sclerotiorum assessed as mycelium growth inhibition at 30 ug/mL after 72 hrs; assay type: functional; settings: read-out: GI; in short: as §2
# Fusarium oxysporum [6] = test: Fungicidal activity against Fusarium oxysporum assessed as mycelium growth inhibition after 72 hrs; assay type: functional, organism-based; in short: as §1
# Bipolaris sorokiniana [7] = test: Fungicidal activity against Bipolaris sorokiniana assessed as mycelium growth inhibition after 72 hrs; assay type: functional, organism-based; in short: as §1
# Rhizoctonia solani [8] = test: Fungicidal activity against Rhizoctonia solani assessed as mycelium growth inhibition at 30 ug/mL after 72 hrs; assay type: functional; settings: read-out: GI; in short: as §2
# Fusarium verticillioides [9] = test: Fungicidal activity against Fusarium moniliforme assessed as mycelium growth inhibition after 72 hrs; assay type: functional, organism-based; in short: as §1
# Bipolaris sorokiniana [10] = test: Fungicidal activity against Bipolaris sorokiniana assessed as mycelium growth inhibition at 30 ug/mL after 72 hrs; assay type: functional; settings: read-out: GI; in short: as §2
# Venturia inaequalis [11] = test: Fungicidal activity against Venturia inaequalis assessed as mycelium growth inhibition at 30 ug/mL after 72 hrs; assay type: functional; settings: read-out: GI; in short: as §2
# Fusarium verticillioides [12] = test: Fungicidal activity against Fusarium moniliforme assessed as mycelium growth inhibition at 30 ug/mL after 72 hrs; assay type: functional; settings: read-out: GI; in short: as §2
SMILES,EC50 (Rhizoctonia solani [1]) [µg/mL],EC50 (Venturia inaequalis [2]) [µg/mL],EC50 (Sclerotinia sclerotiorum [3]) [µg/mL],inhibition of growth at 30 µg/mL (Fusarium oxysporum [4]) [%],inhibition of growth at 30 µg/mL (Sclerotinia sclerotiorum [5]) [%],EC50 (Fusarium oxysporum [6]) [µg/mL],EC50 (Bipolaris sorokiniana [7]) [µg/mL],inhibition of growth at 30 µg/mL (Rhizoctonia solani [8]) [%],EC50 (Fusarium verticillioides [9]) [µg/mL],inhibition of growth at 30 µg/mL (Bipolaris sorokiniana [10]) [%],inhibition of growth at 30 µg/mL (Venturia inaequalis [11]) [%],inhibition of growth at 30 µg/mL (Fusarium verticillioides [12]) [%]
Cc1c(-c2ccccc2)[nH]c2cc([N+](=O)[O-])cc(O)c12,5.86,15.4,8.65,87,100,18,13,100,3.48,89,93,100
O=[N+]([O-])c1cc(O)c2cc(-c3ccccc3)[nH]c2c1,11.2,16.9,17.2,88,100,21.5,26.6,100,6.84,100,89,100
O=[N+]([O-])c1cc(O)c2cc(-c3ccccc3Cl)[nH]c2c1,–,–,–,88,100,–,–,100,–,100,44,100
O=[N+]([O-])c1cc(O)c2cc(-c3ccc(Cl)cc3Cl)[nH]c2c1,–,–,–,25,29,–,–,36,–,22,26,54
O=[N+]([O-])c1cc(O)c2cc(-c3ccc(O)cc3)[nH]c2c1,–,–,–,27,19,–,–,38,–,18,20,39
O=[N+]([O-])c1cc(O)c2c(CCn3cncn3)c(-c3ccc(F)cc3)[nH]c2c1,–,–,–,28,17,–,–,31,–,52,2,30
O=[N+]([O-])c1cc(O)c2cc(-c3ccc(Br)cc3)[nH]c2c1,–,–,–,12,14,–,–,11,–,5,15,21
O=[N+]([O-])c1cc(O)c2cc(-c3ccc(C(F)(F)F)cc3)[nH]c2c1,–,–,–,71,70,–,–,82,–,74,53,84
O=[N+]([O-])c1cc(O)c2cc(-c3ccc(F)cc3)[nH]c2c1,–,–,–,58,48,–,–,96,–,35,60,73
COc1ccccc1-c1cc2c(O)cc([N+](=O)[O-])cc2[nH]1,–,–,–,15,20,–,–,8,–,20,26,36
Nc1cc([N+](=O)[O-])c2cc(-c3ccccc3)oc2c1,–,–,–,9,7,–,–,3,–,3,16,5
COc1cc([N+](=O)[O-])cc2[nH]c(-c3ccccc3)c(C)c12,–,–,–,11,5,–,–,13,–,7,2,7
COc1cc([N+](=O)[O-])cc2c1c(C)c(-c1ccccc1)n2C,–,–,–,8,0,–,–,4,–,12,12,8
COc1cc([N+](=O)[O-])cc2c1cc(-c1ccccc1)n2C,–,–,–,7,8,–,–,7,–,7,21,23
Cn1c(-c2ccccc2)cc2c(O)cc([N+](=O)[O-])cc21,–,–,–,56,23,–,–,77,–,77,46,51
O=[N+]([O-])c1cc(O)c2cc(-c3ccccc3)n(Cc3ccc(Cl)cc3)c2c1,–,–,–,27,2,–,–,34,–,11,12,18
Cc1c(-c2ccccc2)[nH]c2c([N+](=O)[O-])cc(O)cc12,–,–,–,34,51,–,–,91,–,83,41,54
Cc1c(-c2ccccc2)[nH]c2c(O)cc([N+](=O)[O-])cc12,–,–,–,63,94,–,–,89,–,95,48,71
Cc1c(-c2ccccc2)[nH]c2c([N+](=O)[O-])ccc(O)c12,–,–,–,73,51,–,–,100,–,83,70,84
Cc1c(-c2ccccc2)[nH]c2c(O)ccc([N+](=O)[O-])c12,–,–,–,91,54,–,–,100,–,87,65,88
CC(C)(C)C(=O)C(Oc1ccc(Cl)cc1)n1cncn1 (centres undefined) [TRIADIMEFON],20.6,20,6.18,60,47,3.25,11,66,2.41,71,42,79
